From ChEMBL document CHEMBL1136166, “The imidazo[2,1-a]isoindole system. A new skeletal basis for antiplasmodial compounds” (Bioorg Med Chem Lett, 2003)
≈ marks a conversion by molar mass, not a printed value. Where “and” joins values, the source holds several entries; their conditions need not be identical. Equal entries are not always repeated.

Legend:
Plasmodium falciparum [1] = assay: In vitro inhibitory concentration against Plasmodium falciparum F32; assay type: functional, organism-based
How it was run: (§1)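 P. falciparum F32-Tanzania (chloroquine-sensitive) cultured per Trager-Jensen in glucose-enriched RPMI 1640 with 10% human serum, 37 °C, candle jar. Human O+ red cells at 5% haematocrit, 1% parasitaemia. After 24 h, medium replaced with drug-containing medium (final DMSO ≤0.1%) and incubated a further 48 h. Parasitaemia counted on blood smears; IC50 read graphically from % inhibition vs concentration. Triplicate. Index = IC50 chloroquine/IC50 compound ×100.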

Plasmodium falciparum [2] = assay: Antiplasmodial potency relative to chloroquine; assay type: functional; how it was run: as §1
Ferriprotoporphyrin IX [3] = assay: In vitro inhibitory concentration against ferriprotoporphyrin in biomineralisation assay (FBIT); Not active; assay type: functional, Plasmodium falciparum
How it was run: (§2)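 Heme biomineralization (FBIT): haemin chloride (0.5 mg/mL stock in DMSO), 0.5 M sodium acetate pH 4.4 and compound solution (10 mg/mL stock) were added in that order, final pH 5–5.2, and incubated at 37 °C for 18–24 h. After centrifugation, the pellet was washed with DMSO and the β-haematin dissolved in 0.1 M NaOH; absorbance read at 405 nm. % inhibition calculated against the solvent control.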

Ferriprotoporphyrin IX [4] = assay: Inhibitory concentration against ferriprotoporphyrin in biomineralisation assay (FBIT); Not active; assay type: functional, Plasmodium falciparum; how it was run: as §2
Ferriprotoporphyrin IX [5] = assay: Inhibitory concentration against ferriprotoporphyrin in biomineralisation assay (FBIT); assay type: functional, Plasmodium falciparum; how it was run: as §2
Ferriprotoporphyrin IX [6] = assay: In vitro inhibitory concentration against ferriprotoporphyrin in biomineralisation assay (FBIT); assay type: functional, Plasmodium falciparum; how it was run: as §2
Ferriprotoporphyrin IX [7] = assay: Antiplasmodial potency relative to chloroquine in ferriprotoporphyrin biomineralisation assay; assay type: functional; details: Plasmodium falciparum
Ferriprotoporphyrin IX [8] = assay: Inhibitory concentration against ferriprotoporphyrin in biomineralisation (FBIT); assay type: functional, Plasmodium falciparum; how it was run: as §2

IC50 (Plasmodium falciparum [1]) | Compound | Index (Plasmodium falciparum [2]) | other results
100 µg/mL and > 100 µM | COc1cc(CC(=O)c2ccccc2C(=O)N2CCCCC2)cc(OC)c1OC | <0.1% | –
2.3 µg/mL and 7.5 µM | COc1ccc(CC2(O)c3ccccc3C3=NCCCN32)cc1 (stereo unspecified) | 0.5% | –
15 µg/mL and 52.8 µM | Cn1nc(Cc2ccc(Cl)cc2)c2ccccc2c1=O | <0.1% | –
> 100 µg/mL and > 100 µM | O=c1[nH]nc(Cc2ccccc2)c2ccccc12 | <0.1% | –
30 µg/mL and 82 µM | COc1cc(C(=O)C(=O)c2ccccc2C(=O)N2CCCCC2)cc(OC)c1OC | <0.1% | –
> 100 µg/mL and > 100 µM | O=C(Cc1ccc2c(c1)OCO2)c1ccccc1C(=O)N1CCCCC1 | <0.1% | –
17 µg/mL and 48 µM | COc1ccc(C(=O)C(=O)c2ccccc2C(=O)N2CCCCC2)cc1 | <0.1% | –
> 100 µg/mL and > 100 µM | COc1cc(Cc2nnc(O)c3ccccc23)cc(OC)c1OC | <0.01% | –
5 µg/mL and 20 µM | Cn1nc(Cc2ccccc2)c2ccccc2c1=O | 0.2% | –
32 µg/mL and > 100 µM | COc1cc(Cc2nn(C)c(=O)c3ccccc23)cc(OC)c1OC | <0.1% | –
3.8 µg/mL and 11 µM | Cn1nc(Cc2ccc3c(c2)OCO3)c2ccccc2c1=O | 0.4% | –
1 µg/mL and 3.6 µM | OC1(Cc2ccccc2)c2ccccc2C2=NCCCN21 (stereo unspecified) | 1.1% | IC50 (Ferriprotoporphyrin IX [3]): Not Active; IC50 (Ferriprotoporphyrin IX [4]): Not Active
12 µg/mL and 33.8 µM | O=C(C(=O)c1ccccc1C(=O)N1CCCCC1)c1ccc(Cl)cc1 | 0.12% | –
26 µg/mL and 84 µM | COc1ccc(Cc2nn(C)c(=O)c3ccccc23)cc1OC | <0.1% | –
0.022 µg/mL and 70 nM | COc1cc(CC2(O)c3ccccc3C3=NCCN32)cc(OC)c1OC (stereo unspecified) | 57% | IC50 (Ferriprotoporphyrin IX [5]): 590 µg/mL (≈ 1660 µM); IC50 (Ferriprotoporphyrin IX [6]): 1740 µM; Index (Ferriprotoporphyrin IX [7]): 1.6%
6 µg/mL and 22 µM | Oc1nnc(Cc2ccc(Cl)cc2)c2ccccc12 | 0.18% | –
36 µg/mL and 98 µM | COc1ccc(CC(=O)c2ccccc2C(=O)N2CCCCC2)cc1OC | <0.1% | –
> 100 µg/mL and > 100 µM | Oc1nnc(Cc2ccc3c(c2)OCO3)c2ccccc12 | <0.01% | –
95 µg/mL and > 100 µM | COc1ccc(Cc2nnc(O)c3ccccc23)cc1OC | <0.1% | –

IC50 (Plasmodium falciparum [1]) | Compound | Index (Plasmodium falciparum [2]) | other results
1 µg/mL and 3.6 µM | COc1ccc(Cc2nn(C)c(=O)c3ccccc23)cc1 | 1.1% | IC50 (Ferriprotoporphyrin IX [3]): Not Active; IC50 (Ferriprotoporphyrin IX [4]): Not Active
5.2 µg/mL and 16.1 µM | COc1cc(CC2(O)c3ccccc3C3=NCCCN32)cc(OC)c1OC (stereo unspecified) | 0.2% | –
– | CCN(CC)CCCC(C)Nc1ccnc2cc(Cl)ccc12 (stereo unspecified) [CHLOROQUINE] | – | IC50 (Ferriprotoporphyrin IX [5]): 8.5 µg/mL (≈ 26.6 µM); IC50 (Ferriprotoporphyrin IX [6]): 28 µM
0.017 µg/mL and 40 nM | COc1ccc(CC2(O)c3ccccc3C3=NCCN32)cc1 (stereo unspecified) | 100% | IC50 (Ferriprotoporphyrin IX [3]): Not Active; IC50 (Ferriprotoporphyrin IX [4]): Not Active
32 µg/mL and 104 µM | COc1ccc(CC2(O)c3ccccc3C3=NCCCN32)cc1OC (stereo unspecified) | <0.1% | –
8.5 µg/mL and 20.7 µM | O=C(C(=O)c1ccccc1C(=O)N1CCCCC1)c1ccc2c(c1)OCO2 | 0.2% | –
6 µg/mL and 16.3 µM | COc1ccc(CCc2cc(O)cc(OC)c2C(=O)N2CCCCC2)cc1 | 0.25% | –
> 100 µg/mL and > 100 µM | COc1ccc(CC(=O)c2ccccc2C(=O)N2CCCCC2)cc1 | <0.1% | –
2.5 µg/mL and 9.5 µM | OC1(Cc2ccccc2)c2ccccc2C2=NCCN21 (stereo unspecified) | 0.4% | –
0.067 µg/mL and 190 nM | OC1(Cc2ccc3c(c2)OCO3)c2ccccc2C2=NCCN21 (stereo unspecified) | 21% | –
– | C=C[C@H]1CN2CC[C@H]1C[C@H]2[C@H](O)c1ccnc2ccc(OC)cc12 [QUININE] | – | IC50 (Ferriprotoporphyrin IX [6]): 250 µM; IC50 (Ferriprotoporphyrin IX [8]): 80 µg/mL (≈ 247 µM); Index (Ferriprotoporphyrin IX [7]): 11%
16 µg/mL and 53 µM | COc1ccc(CCc2cc(O)cc(OC)c2C(=O)O)cc1 [ISONOTHOLAENIC ACID] | <0.1% | –
1 µg/mL and 3.8 µM | COc1ccc(Cc2nnc(O)c3ccccc23)cc1 | 1.1% | IC50 (Ferriprotoporphyrin IX [5]): 1530 µg/mL (≈ 5750 µM); IC50 (Ferriprotoporphyrin IX [6]): 5750 µM; Index (Ferriprotoporphyrin IX [7]): 0.5%
4.9 µg/mL and 9.3 µM | COc1ccc(CC2(O)c3ccccc3C3=NCCN32)cc1OC (stereo unspecified) | 0.4% | –
0.036 µg/mL and 110 nM | OC1(Cc2ccc(Cl)cc2)c2ccccc2C2=NCCN21 (stereo unspecified) | 36% | IC50 (Ferriprotoporphyrin IX [3]): Not Active; IC50 (Ferriprotoporphyrin IX [4]): Not Active
12 µg/mL and 35 µM | O=C(Cc1ccc(Cl)cc1)c1ccccc1C(=O)N1CCCCC1 | 0.11% | –
32 µg/mL and 84 µM | COc1ccc(C(=O)C(=O)c2ccccc2C(=O)N2CCCCC2)cc1OC | <0.1% | –
3.6 µg/mL and 11.5 µM | OC1(Cc2ccc(Cl)cc2)c2ccccc2C2=NCCCN21 (stereo unspecified) | 0.3% | –
38 µg/mL and 104 µM | OC1(Cc2ccc3c(c2)OCO3)c2ccccc2C2=NCCCN21 (stereo unspecified) | <0.1% | –
